Structures are written as SMILES. The source made the active and inactive calls. The calls are words filed in the database; no cut-off is given here.

Series [1] concerns the target MAP kinase-activated protein kinase 5 (Homo sapiens) (UniProt Q8IW41). Briefly: Inhibition of recombinant human His6-tagged PRAK (1 to 471 residues) expressed in baculovirus infected Sf21 cells assessed as remaining activity at 10 uM using phosphorylase b peptide as substrate incubated for 30 mins in presence of [gamma-33P]ATP by filter binding method relative to control. The essentials: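 Robotic radiometric panel assay, 30 min at room temperature (21 °C), with 10 mM magnesium acetate. […] Compound at 1 or 10 µM. Residual activity expressed relative to compound-free control; triplicate average ± S.D.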

In series [2] the target is Casein kinase II subunit alpha (Homo sapiens) (UniProt P68400). Briefly: Inhibition of recombinant human N-terminal His6-tagged CK2alpha1 (2 to 391 residues) expressed in Escherichia coli assessed as remaining activity at 10 uM using RRRDDDSDDD as substrate incubated for 30 mins in presence of [gamma-33P]ATP by filter binding method relative to control. The essentials:
(§1)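 Radiometric panel assay run robotically at 21 °C for 30 min, linear in time and enzyme. […] Activity is expressed as percentage of the compound-omitted control, averaged from triplicates ± S.D.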

The subject of series [3] is RAC-alpha serine/threonine-protein kinase (Homo sapiens), P31749 [S473D]. Briefly: Inhibition of recombinant human His6-tagged AKT1 S473D mutant (118 to 480 residues) expressed in baculovirus infected Sf21 cells assessed as remaining activity at 10 uM using crosstide peptide as substrate incubated for 30 mins in presence of [gamma-33P]ATP by filter binding method relative to control. The essentials: as §1

Series [4] has as its system MEF. Briefly: Induction of cell cycle arrest in mLST8 knockout MEF cells assessed as accumulation at G2 phase at 3 uM incubated for 1 to 3 days by propidium iodide staining based flow cytometric analysis (reference value: 14.1 +/- 0.69%). In kind it is toxicity. As to conditions: mouse, time 1-3 day. Background: In flow cytometry, cells or beads pass a laser one at a time.

Series [5] deals with Tyrosine-protein kinase BTK (Homo sapiens) (UniProt Q06187). The experiment in a line: Inhibition of recombinant human N-terminal His6-tagged BTK (2 to 659 residues) expressed in baculovirus infected Sf21 cells assessed as remaining activity at 1 uM using KVEKIGEGTYGVVYK as substrate incubated for 30 mins in presence of [gamma-33P]ATP by filter binding method relative to control. The essentials:
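Incubation was 30 min at room temperature (21 °C) under conditions linear with time and enzyme amount. Activity is reported as percent of control lacking compound, triplicate mean ± S.D.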

For series [6], the system named is MEF. The experiment in a line: Growth inhibition of mLST8 knockout MEF cells assessed reduction in cell viability at 3 uM incubated for 1 to 3 days by crystal violet staining based assay. As to conditions: mouse, time 1-3 day. It is filed as toxicity. The essentials: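 MEFs seeded at 20000 cells per 1.91 cm2 well, grown overnight in 10% foetal bovine serum, then cultured 1, 2 or 3 days with 3 μM inhibitor, 100 nM rapamycin or DMSO. Medium changed every 24 h with freshly dissolved inhibitors. Cells fixed in 4% paraformaldehyde, stained with 0.1% Crystal Violet, dye extracted in 10% acetic acid, A590 read. Quadruplicate wells, expressed as % of DMSO control.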

In series [7] the target is Serine/threonine-protein kinase pim-2 (Homo sapiens) (UniProt Q9P1W9). The experiment in a line: Inhibition of recombinant human N-terminal GST-tagged PIM2 (2 to 334 residues) expressed in Escherichia coli assessed as remaining activity at 10 uM using RSRHSSYPAGT as substrate incubated for 30 mins in presence of [gamma-33P]ATP by filter binding method relative to control. The gist of the method:
(§2)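 Radiometric kinase panel run robotically at room temperature (21 °C) for 30 min, linear in time and enzyme. […] Activity is expressed as percent of control without compound, from triplicate determinations ± S.D.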

Series [8] deals with Vascular endothelial growth factor receptor 1 (Homo sapiens) (UniProt P17948). The experiment in a line: Inhibition of recombinant human N-terminal GST-tagged VEGFR1 (784 to 1338 residues) expressed in baculovirus infected Sf21 cells assessed as remaining activity at 1 uM using KKKSPGEYVNIEFG as substrate incubated for 30 mins in presence of [gamma-33P]ATP by filter binding assay relative to control. The gist of the method:
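Panel assays were run for 30 min at 21 °C, within the linear range for time and enzyme. […] Results are percent activity remaining relative to compound-free control, averaged from triplicate ± S.D.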

The target in series [9] is Phosphatidylinositol 4-phosphate 3-kinase C2 domain-containing subunit beta (Homo sapiens) (UniProt O00750). The experiment in a line: Inhibition of PI3KC2beta (unknown origin) assessed as remaining activity at 1 uM using phosphatidylinositol as substrate incubated for 30 mins in presence of ATP relative to control. The gist of the method:
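PI3KC2β assayed with 20 μM phosphatidylinositol, 0.2 mM ATP, 2 mM MgCl2, in Tris/HCl pH 7.5 with CHAPS, 30 min at room temperature. Stopped with EDTA, product detected by time-resolved FRET competition with PtdIns3P–biotin and SGK PX domain. Activity as % of no-compound control, triplicate.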

Series [10] has as its system MEF. The experiment in a line: Inhibition of mTORC2 in serum starved sin1 knockout MEF cells assessed as reduction IGF1-stimulated AKT phosphorylation at Thr308 residue at 100 to 1000 nM incubated for 20 mins by immunoblot analysis. The settings on record: Mus musculus, dose 100-1000 nM. It is filed as cell-based. The essentials:
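Serum withdrawn 16 h. Inhibitor or vehicle given 30 min before stimulation with 50 ng/ml IGF-1 for 20 min. Lysed in Tris lysis buffer and immunoblotted for Akt Thr308 phosphorylation with ECL detection. Applies to HEK-293 and to wild-type, Rictor, Sin1 or mLST8 knockout MEFs. Three independent experiments.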
On the technique in general: A western blot detects proteins with antibodies after separation by electrophoresis.

Series [11] has as its target Dual specificity tyrosine-phosphorylation-regulated kinase 1A (Homo sapiens) (UniProt Q13627). Briefly: Inhibition of recombinant human N-terminal GST-tagged DYRK1A (1 to 502 residues) expressed in Escherichia coli assessed as remaining activity at 1 uM using KKISGRLSPIMTEQ as substrate incubated for 30 mins in presence of [gamma-33P]ATP by filter binding method relative to control. The gist of the method: (§3)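 Run robotically for 30 min at 21 °C under linear conditions. Compound at 1 or 10 µM. Percentage activity remaining versus control without compound, triplicate mean ± S.D.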

Series [12] has as its target Calcium/calmodulin-dependent protein kinase type 1 (Homo sapiens) (UniProt Q14012). Briefly: Inhibition of recombinant human N-terminal GST-tagged CAMK1alpha (2 to 369 residues) expressed in Escherichia coli assessed as remaining activity at 1 uM using YLRRRLSDSNF as substrate incubated for 30 mins in presence of [gamma-33P]ATP by filter binding method relative to control. The essentials: as §3

The target in series [13] is Ephrin type-A receptor 2 (Homo sapiens) (UniProt P29317). Briefly: Inhibition of recombinant human N-terminal GST-tagged EPHA2 (591 to 976 residues) expressed in Escherichia coli assessed as remaining activity at 1 uM using Poly (Glu,Tyr) as substrate incubated for 30 mins in presence of [gamma-33P]ATP by filter binding method relative to control. The gist of the method: as §3
Chain of Ephrin type-A receptor 2 (Homo sapiens) (P29317 whole entry, the tested form may be a part): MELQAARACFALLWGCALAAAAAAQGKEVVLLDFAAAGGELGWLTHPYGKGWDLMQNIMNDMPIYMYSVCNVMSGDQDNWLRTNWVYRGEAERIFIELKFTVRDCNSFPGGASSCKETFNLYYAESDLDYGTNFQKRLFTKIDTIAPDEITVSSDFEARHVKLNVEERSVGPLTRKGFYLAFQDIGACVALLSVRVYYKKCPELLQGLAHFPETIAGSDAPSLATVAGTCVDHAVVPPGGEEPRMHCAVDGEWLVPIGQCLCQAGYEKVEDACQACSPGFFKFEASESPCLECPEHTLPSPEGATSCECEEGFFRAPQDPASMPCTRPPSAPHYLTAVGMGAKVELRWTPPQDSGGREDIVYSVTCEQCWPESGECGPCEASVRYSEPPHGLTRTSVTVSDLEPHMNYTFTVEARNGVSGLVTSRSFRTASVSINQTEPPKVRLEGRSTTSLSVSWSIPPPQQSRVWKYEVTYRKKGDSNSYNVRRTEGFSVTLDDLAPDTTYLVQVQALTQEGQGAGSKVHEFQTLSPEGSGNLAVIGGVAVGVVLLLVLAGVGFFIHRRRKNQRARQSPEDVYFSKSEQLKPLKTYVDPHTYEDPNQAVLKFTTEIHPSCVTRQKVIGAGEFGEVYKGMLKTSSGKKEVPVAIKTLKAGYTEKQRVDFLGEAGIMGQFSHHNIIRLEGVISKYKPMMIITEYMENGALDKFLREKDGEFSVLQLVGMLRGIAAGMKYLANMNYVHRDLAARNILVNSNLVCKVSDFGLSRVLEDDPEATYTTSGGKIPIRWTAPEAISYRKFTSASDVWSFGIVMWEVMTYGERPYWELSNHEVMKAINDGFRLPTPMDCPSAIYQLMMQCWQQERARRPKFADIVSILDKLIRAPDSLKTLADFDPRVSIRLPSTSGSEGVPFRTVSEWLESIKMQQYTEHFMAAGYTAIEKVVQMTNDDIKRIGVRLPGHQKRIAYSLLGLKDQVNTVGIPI

Series [14] deals with Mitogen-activated protein kinase 15 (Homo sapiens) (UniProt Q8TD08). Briefly: Inhibition of recombinant human N-terminal His6-tagged ERK8 (2 to 544 residues) expressed in baculovirus infected Sf21 cells assessed as remaining activity at 1 uM using MBP as substrate incubated for 30 mins in presence of [gamma-33P]ATP by filter binding method relative to control. The gist of the method: as §2
Chain of Mitogen-activated protein kinase 15 (Homo sapiens) (Q8TD08 whole entry, the tested form may be a part): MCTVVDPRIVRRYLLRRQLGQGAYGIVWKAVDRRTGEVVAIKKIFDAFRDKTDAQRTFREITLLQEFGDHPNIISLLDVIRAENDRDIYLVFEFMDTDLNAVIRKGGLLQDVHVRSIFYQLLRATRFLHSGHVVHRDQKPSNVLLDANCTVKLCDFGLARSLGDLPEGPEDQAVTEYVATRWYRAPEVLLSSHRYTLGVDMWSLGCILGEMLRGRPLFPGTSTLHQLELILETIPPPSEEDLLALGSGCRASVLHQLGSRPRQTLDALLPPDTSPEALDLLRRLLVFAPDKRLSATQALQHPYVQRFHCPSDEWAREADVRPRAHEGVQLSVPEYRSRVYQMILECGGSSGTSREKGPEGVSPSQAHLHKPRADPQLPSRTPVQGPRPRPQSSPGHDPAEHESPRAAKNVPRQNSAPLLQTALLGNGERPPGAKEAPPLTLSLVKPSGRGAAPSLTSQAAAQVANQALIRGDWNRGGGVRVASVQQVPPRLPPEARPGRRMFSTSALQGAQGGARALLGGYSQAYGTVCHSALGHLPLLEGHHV

Chain of Phosphatidylinositol 4-phosphate 3-kinase C2 domain-containing subunit beta (Homo sapiens) (O00750 whole entry, the tested form may be a part): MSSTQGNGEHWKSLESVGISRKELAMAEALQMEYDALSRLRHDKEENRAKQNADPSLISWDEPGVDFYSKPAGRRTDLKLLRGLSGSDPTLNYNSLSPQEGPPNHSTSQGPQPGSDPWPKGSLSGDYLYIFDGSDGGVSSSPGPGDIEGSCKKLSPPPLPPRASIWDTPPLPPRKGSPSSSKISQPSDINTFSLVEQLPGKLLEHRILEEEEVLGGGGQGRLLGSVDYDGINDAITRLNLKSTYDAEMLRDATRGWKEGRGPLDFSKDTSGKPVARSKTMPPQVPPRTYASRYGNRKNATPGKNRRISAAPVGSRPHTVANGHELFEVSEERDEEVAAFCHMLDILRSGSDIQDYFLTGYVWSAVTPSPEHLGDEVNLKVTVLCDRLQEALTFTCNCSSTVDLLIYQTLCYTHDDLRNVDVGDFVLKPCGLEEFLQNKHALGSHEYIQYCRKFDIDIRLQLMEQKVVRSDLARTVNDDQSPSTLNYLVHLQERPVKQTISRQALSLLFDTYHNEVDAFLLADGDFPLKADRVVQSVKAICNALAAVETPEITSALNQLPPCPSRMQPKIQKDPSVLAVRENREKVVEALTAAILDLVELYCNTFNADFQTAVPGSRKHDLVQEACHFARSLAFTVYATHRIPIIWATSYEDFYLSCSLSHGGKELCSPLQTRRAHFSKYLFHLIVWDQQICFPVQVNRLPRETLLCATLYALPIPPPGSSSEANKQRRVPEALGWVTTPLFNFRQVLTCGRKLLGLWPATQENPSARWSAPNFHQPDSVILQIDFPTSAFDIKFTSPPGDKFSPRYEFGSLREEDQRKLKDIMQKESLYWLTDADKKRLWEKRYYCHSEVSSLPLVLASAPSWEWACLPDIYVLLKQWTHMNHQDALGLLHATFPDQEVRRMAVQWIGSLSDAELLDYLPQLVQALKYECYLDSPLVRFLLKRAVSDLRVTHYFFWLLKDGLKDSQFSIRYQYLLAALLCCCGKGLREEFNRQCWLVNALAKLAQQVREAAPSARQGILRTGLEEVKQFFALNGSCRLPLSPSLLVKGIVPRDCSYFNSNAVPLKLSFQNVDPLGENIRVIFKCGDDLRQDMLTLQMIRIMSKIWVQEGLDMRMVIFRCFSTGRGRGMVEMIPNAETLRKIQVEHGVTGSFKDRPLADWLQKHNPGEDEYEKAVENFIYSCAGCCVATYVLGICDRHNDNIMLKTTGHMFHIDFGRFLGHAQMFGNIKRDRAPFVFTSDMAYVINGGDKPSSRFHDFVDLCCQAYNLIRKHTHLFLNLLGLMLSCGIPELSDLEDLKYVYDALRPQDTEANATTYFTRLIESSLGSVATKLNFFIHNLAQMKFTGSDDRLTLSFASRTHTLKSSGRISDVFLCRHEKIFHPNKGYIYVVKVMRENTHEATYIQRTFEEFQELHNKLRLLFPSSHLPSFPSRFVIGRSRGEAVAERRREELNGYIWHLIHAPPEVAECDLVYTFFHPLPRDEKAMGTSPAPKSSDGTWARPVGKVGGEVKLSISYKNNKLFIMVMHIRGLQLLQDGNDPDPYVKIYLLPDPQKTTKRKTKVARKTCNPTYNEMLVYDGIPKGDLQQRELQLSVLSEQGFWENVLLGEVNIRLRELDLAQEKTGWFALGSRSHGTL
Chain of Serine/threonine-protein kinase pim-2 (Homo sapiens) (Q9P1W9 whole entry, looked up, the tested form may be a part): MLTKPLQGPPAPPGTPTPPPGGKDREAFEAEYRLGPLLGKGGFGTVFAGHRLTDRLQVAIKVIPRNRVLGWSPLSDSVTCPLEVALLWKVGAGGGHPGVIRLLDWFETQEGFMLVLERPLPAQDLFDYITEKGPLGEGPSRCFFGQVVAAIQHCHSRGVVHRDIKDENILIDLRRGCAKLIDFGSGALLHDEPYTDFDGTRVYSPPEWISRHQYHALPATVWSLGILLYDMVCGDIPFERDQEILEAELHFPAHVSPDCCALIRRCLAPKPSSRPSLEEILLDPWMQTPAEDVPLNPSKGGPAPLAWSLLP
Chain of Calcium/calmodulin-dependent protein kinase type 1 (Homo sapiens) (Q14012 whole entry, looked up, the tested form may be a part): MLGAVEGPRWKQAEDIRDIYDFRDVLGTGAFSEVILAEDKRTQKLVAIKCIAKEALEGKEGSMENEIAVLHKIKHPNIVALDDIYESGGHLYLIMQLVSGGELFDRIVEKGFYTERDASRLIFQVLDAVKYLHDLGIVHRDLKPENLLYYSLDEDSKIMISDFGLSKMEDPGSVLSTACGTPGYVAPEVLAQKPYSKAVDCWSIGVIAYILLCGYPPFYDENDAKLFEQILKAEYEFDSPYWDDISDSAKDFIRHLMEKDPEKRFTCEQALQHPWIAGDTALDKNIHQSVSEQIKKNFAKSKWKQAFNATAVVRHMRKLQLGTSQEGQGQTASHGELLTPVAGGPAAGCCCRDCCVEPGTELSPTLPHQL
Chain of RAC-alpha serine/threonine-protein kinase (Homo sapiens), P31749 [S473D] (P31749 whole entry S473D, the tested form may be a part): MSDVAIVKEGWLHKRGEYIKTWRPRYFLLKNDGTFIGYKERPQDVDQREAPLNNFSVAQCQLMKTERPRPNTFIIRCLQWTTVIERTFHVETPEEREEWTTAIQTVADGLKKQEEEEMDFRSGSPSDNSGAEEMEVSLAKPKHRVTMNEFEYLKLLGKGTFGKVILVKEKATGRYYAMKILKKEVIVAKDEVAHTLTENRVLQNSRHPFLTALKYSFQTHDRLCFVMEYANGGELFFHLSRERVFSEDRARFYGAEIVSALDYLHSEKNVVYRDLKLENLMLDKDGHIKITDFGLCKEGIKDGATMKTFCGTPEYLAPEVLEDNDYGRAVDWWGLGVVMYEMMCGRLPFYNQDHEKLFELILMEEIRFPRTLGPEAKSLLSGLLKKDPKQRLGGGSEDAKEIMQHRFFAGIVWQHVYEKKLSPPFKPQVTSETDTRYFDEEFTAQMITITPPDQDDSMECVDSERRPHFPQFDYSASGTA
Chain of Casein kinase II subunit alpha (Homo sapiens) (P68400 whole entry, looked up, the tested form may be a part): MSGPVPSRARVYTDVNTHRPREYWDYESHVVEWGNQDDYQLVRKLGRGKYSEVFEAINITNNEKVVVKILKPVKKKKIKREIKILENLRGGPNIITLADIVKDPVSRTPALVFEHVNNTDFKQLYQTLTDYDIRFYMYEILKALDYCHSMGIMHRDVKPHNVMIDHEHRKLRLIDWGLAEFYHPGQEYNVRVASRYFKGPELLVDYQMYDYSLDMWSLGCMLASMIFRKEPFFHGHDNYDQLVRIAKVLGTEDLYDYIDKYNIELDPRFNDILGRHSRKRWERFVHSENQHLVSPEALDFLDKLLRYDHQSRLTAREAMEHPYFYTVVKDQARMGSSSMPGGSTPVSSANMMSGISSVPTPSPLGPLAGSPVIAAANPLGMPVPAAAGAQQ

With `COc1ccc(-c2ccc3c(N4CCOCC4)nc(N4C[C@@H](C)O[C@@H](C)C4)nc3n2)cc1CO` [Ku-0063794], the Activity is 87% in series [1]; 85% in series [2]; 90% in series [3]; 13.3% in the series on MEF [4]; 85% in series [5]; 78% in series [7]. Further, the Activity in series [8] came to 92%; in series [9] it was 126%; in series [11], 94%; in series [12], 96%; in series [13] it was 108%; in [14], 88%. For the same molecule, in the series on MEF [6], the “growth inhibition (GI)” value is on record as “Toxic”. In the series on MEF [10], the inhibition result was “Active”.
